Article PMC10791108 (Journal of Enzyme Inhibition and Medicinal Chemistry, 2024)
Where two headings read alike, the source gives them in different places.

Tests used:
[1] = tested on: A549; experiment: MTT drug sensitivity assay; assay type: cell-based; details: Homo sapiens, A549, 72 h, read-out: In vitro growth inhibitory activity (IC50 ± SD) A549
Outline: (§1)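 ATCC lines were grown at 37 °C, 5% CO2 with 10% FBS and 2 mM L-glutamine (A549, MCF-7: RPMI-1640; HCT-116, U-2 OS: McCoy's 5A; U-87 MG: MEM; HEK293: DMEM). Test compound 0–50 µM for 72 h, then MTT 0.4 mg/ml in PBS, 3 h, 37 °C. Formazan dissolved in DMSO, absorbance 540 nm. IC50 relative to 1% v/v DMSO-treated cells; three independent runs.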

[2] = tested on: HCT-116; experiment: MTT drug sensitivity assay; assay type: cell-based; details: Homo sapiens, HCT-116, 72 h, read-out: In vitro growth inhibitory activity (IC50 ± SD) HCT-116
Outline: as §1

[3] = tested on: MCF-7; experiment: MTT drug sensitivity assay; assay type: cell-based; details: Homo sapiens, MCF7, 72 h, read-out: In vitro growth inhibitory activity (IC50 ± SD) MCF-7
Outline: as §1

[4] = tested on: U-2 OS; experiment: MTT drug sensitivity assay; assay type: cell-based; details: Homo sapiens, U2OS, 72 h, read-out: In vitro growth inhibitory activity (IC50 ± SD) U-2 OS
Outline: as §1

[5] = tested on: U-87 MG; experiment: MTT drug sensitivity assay; assay type: cell-based; details: Homo sapiens, 72 h, read-out: In vitro growth inhibitory activity (IC50 ± SD) U-87 MG
Outline: as §1

[6] = tested on: HEK293; experiment: MTT drug sensitivity assay; assay type: cell-based; details: Homo sapiens, HEK293, 72 h, read-out: In vitro growth inhibitory activity (IC50 ± SD) HEK293
Outline: as §1

[7] = tested on: all investigated cell lines, including HEK293; experiment: MTT drug sensitivity assay, statement over all cell lines; assay type: cell-based; details: Homo sapiens, HEK293, 72 h, read-out: IC50 for all investigated cell lines
Outline: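 Cells were exposed to test compound at 0–50 µM for 72 h. Lines: A549 and MCF-7 (RPMI-1640), HCT-116 and U-2 OS (McCoy's 5A), U-87 MG (MEM), HEK293 (DMEM); all with 10% FBS, 37 °C, 5% CO2. MTT (0.4 mg/ml in PBS) for 3 h at 37 °C; formazan dissolved in DMSO; A540. ETP and m-AMSA as references; independent triplicate.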

[8] = biological target: T1, Topo IIα (Homo sapiens, UniProt P11388); experiment: pBR322 DNA relaxation assay; assay type: biochemical; details: for Inhibition of Topo IIα-mediated pBR322 relaxation: gel
T1 sequence (P11388 whole entry): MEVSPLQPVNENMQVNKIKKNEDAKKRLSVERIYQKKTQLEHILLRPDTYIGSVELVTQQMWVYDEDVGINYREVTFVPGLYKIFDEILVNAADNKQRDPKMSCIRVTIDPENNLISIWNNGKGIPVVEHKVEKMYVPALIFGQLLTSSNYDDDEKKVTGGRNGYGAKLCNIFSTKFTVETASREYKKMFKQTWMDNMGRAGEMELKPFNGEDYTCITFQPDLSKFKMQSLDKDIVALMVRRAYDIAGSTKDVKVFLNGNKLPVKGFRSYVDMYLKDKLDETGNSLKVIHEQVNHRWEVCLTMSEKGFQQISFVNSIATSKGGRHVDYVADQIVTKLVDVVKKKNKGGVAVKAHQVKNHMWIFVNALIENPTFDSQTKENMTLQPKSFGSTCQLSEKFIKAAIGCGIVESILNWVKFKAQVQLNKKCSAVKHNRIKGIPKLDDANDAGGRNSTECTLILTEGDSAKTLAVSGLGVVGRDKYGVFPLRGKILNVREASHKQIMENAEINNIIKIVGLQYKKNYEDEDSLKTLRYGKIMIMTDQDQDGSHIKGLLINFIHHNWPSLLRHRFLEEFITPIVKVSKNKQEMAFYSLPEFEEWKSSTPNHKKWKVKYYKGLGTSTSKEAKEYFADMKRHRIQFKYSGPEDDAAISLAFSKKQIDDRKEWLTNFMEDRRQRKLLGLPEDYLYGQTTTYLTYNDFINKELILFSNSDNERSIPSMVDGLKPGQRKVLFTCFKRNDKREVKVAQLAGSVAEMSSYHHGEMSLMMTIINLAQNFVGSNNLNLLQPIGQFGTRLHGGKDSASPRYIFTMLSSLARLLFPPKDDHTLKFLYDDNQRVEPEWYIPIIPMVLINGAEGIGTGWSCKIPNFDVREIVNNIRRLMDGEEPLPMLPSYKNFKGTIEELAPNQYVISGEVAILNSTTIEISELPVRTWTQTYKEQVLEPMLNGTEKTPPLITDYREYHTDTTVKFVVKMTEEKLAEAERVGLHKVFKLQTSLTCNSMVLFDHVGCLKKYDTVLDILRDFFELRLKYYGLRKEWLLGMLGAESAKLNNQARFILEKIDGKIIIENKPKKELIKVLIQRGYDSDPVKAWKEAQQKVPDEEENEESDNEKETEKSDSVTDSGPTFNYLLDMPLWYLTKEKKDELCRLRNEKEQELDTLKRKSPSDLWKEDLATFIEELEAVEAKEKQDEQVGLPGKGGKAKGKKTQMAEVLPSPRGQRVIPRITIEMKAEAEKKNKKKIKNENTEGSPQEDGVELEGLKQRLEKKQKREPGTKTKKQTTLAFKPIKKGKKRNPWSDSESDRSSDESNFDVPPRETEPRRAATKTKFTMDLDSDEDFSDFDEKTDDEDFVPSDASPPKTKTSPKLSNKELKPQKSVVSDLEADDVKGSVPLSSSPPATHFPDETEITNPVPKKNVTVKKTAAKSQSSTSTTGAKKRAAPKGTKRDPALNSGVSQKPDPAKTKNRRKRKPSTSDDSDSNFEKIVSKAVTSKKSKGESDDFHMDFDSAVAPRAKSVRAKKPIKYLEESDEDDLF

[9] = biological target: T2, human Topo IIβ (Homo sapiens, UniProt Q02880); experiment: pBR322 DNA relaxation assay; assay type: biochemical; details: gel
T2 sequence (Q02880 whole entry): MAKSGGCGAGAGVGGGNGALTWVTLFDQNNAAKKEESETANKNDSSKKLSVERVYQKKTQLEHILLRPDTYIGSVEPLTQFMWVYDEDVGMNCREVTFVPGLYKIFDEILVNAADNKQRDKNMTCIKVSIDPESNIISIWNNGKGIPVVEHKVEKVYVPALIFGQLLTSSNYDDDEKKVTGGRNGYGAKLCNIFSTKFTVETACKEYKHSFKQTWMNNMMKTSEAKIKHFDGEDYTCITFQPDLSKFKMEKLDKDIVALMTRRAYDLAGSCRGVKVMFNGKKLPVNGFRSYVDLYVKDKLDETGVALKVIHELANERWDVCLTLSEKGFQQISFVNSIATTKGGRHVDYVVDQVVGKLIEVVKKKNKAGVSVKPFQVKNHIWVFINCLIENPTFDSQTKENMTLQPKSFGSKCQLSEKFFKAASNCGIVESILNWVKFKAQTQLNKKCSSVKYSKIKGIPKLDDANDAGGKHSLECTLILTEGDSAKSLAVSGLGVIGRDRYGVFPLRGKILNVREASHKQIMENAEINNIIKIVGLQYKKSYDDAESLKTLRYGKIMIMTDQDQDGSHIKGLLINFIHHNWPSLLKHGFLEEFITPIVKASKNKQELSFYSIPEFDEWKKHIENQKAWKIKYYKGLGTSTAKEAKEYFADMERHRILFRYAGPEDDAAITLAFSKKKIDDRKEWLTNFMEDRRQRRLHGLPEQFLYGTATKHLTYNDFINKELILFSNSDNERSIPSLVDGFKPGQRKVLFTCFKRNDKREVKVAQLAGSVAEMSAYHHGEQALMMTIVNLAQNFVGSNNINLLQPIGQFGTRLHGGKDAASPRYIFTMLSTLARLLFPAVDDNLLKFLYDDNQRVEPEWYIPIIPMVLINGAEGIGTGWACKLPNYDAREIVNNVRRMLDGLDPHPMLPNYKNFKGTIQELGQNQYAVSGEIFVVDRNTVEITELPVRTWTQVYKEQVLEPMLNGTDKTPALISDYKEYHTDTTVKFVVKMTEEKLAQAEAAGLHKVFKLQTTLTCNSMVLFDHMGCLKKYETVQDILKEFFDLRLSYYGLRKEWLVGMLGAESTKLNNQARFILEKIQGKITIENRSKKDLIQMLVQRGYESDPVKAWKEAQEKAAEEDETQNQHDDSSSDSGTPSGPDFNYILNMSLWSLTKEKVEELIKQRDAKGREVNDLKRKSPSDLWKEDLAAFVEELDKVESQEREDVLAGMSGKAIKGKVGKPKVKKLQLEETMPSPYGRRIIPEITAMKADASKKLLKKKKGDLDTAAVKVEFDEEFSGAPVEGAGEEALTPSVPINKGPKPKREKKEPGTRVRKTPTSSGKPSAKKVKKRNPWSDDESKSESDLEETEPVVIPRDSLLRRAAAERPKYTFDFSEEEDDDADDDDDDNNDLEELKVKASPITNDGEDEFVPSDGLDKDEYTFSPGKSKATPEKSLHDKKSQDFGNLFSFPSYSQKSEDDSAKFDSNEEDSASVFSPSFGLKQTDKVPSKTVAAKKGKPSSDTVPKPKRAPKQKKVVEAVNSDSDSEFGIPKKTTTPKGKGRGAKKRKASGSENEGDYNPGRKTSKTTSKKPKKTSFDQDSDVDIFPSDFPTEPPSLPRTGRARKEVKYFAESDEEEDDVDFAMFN
Outline: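 Supercoiled pBR322 (250 ng) with test compound in reaction buffer. Started by adding diluted human Topo IIβ, incubated 30 min at 37 °C, quenched with loading buffer. Topoisomers separated on 1% agarose in 1× TBE (20 V, 18 h) and visualised by ethidium bromide staining. ETP and ICRF-187 were included as references.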

[10] = biological target: T1, Topo IIα; experiment: kDNA decatenation assay; assay type: biochemical; details: gel
Outline: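 Commercial kit protocol: 250 ng kDNA with test compound in reaction buffer; started by adding diluted human Topo IIα; 30 min at 37 °C; stopped with loading buffer. Products resolved on 1% agarose in 1xTBE, 20 V for 18 h, EtBr-stained, destained in water, imaged. Catenated versus decatenated kDNA judged by migration.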

[11] = biological target: T2, human Topo IIβ; experiment: kDNA decatenation assay; assay type: biochemical; details: gel
Outline: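 Decatenation: 250 ng kDNA was mixed with test compound in reaction buffer. The reaction was started with diluted human Topo IIβ and run for 30 min at 37 °C, then stopped with loading buffer. Products were resolved on a 1% agarose gel in 1× TBE at 20 V for 18 h and stained with ethidium bromide. ETP and ICRF-187 were references.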

[12] = biological target: T1, Topo IIα; experiment: DNA cleavage assay; assay type: biochemical; details: for Stabilisation of Topo IIα/DNA cleavage complex (linear pBR322 plasmid): gel, ETP 100 µM
Outline: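 Reaction mix as for the human Topo IIα relaxation assay (plasmid DNA, test compound, reaction buffer), but with fivefold more enzyme. Reaction started by adding human Topo IIα, then 10 min at 37 °C. Products separated by agarose gel electrophoresis in 1× TBE containing EtBr (1 µg/ml), and linear plasmid scored on the gel.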

[13] = tested on: A549; experiment: Clonogenic assay; assay type: cell-based, human; details: 24 h treatment, eight days culture, vs DMSO
Outline: (§2)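 A549 or HCT-116 cells were seeded at 400 cells/well and exposed to a range of test compound concentrations for 24 h. After washing, cells were grown for eight days, then fixed in methanol and stained with 0.5% crystal violet. Colonies were counted and viability calculated relative to control. Mean ± SD of three independent experiments.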

[14] = tested on: HCT-116; experiment: Clonogenic assay; assay type: cell-based, human; details: 24 h treatment, eight days culture, vs DMSO
Outline: as §2

[15] = tested on: A549; experiment: Annexin V-FITC/7-AAD apoptosis assay; assay type: cell-based, human; details: Annexin V/7-AAD
[16] = tested on: HCT-116; experiment: Annexin V-FITC/7-AAD apoptosis assay; assay type: cell-based, human; details: for Necrosis activation HCT-116: statistically significant, **p < 0.001
[17] = tested on: A549; experiment: Caspase-3/7 activation; assay type: cell-based, human; details: 24 h, equitoxic concentrations
[18] = tested on: HCT-116; experiment: TUNEL DNA fragmentation analysis; assay type: cell-based, human; details: 24 and 48 h; more pronounced than on A549
[19] = tested on: HCT-116; experiment: Cell cycle analysis; assay type: cell-based, human; details: equitoxic concentrations, 24 and 48 h
[20] = tested on: A549; experiment: BrdU incorporation assay; assay type: cell-based, human; details: equitoxic (IC50) concentration, 24 or 48 h
[21] = tested on: HCT-116; experiment: BrdU incorporation assay; assay type: cell-based, human; details: equitoxic (IC50) concentration, 24 or 48 h
[22] = tested on: MCF-7; experiment: Cell cycle analysis; assay type: cell-based, human; details: 48 h exposure, equitoxic concentration, p < 0.00001
[23] = tested on: A549; details: reference, 50 µM added 15 min before end of incubation
[24] = tested on: HCT-116; details: reference, 50 µM added 15 min before end of incubation
[25] = tested on: A549; details: read-out: IC50 cytotoxic activity A549; 72 h ref 51; cited from earlier work
[26] = tested on: MCF-7; details: read-out: IC50 cytotoxic activity MCF-7; 72 h ref 51; cited from earlier work
[27] = concentration series up to highest concentration tested

c1coc(-c2ccc3c(c2)[nH]c2cc(-c4ccco4)ccc23)c1 [Compound 27a, 2,7-Di(2-furyl)-9H-carbazole]
IC50 [1]: 0.26 ± 0.12 µM
IC50 [2]: 0.22 ± 0.04 µM
IC50 [3]: 0.79 ± 0.21 µM
IC50 [4]: 0.37 ± 0.05 µM
IC50 [5]: 0.45 ± 0.15 µM
IC50 [6]: 0.19 ± 0.07 µM
IC50 [7]: < 1 µM
Inhibition of Topo IIα-mediated pBR322 relaxation ([8]; highest tested concentrations): moderately affected
Inhibition of Topo IIβ-mediated pBR322 relaxation ([9]; highest tested concentrations): moderately affected
Inhibition of Topo IIα-mediated kDNA decatenation [10, 27]: either completely inhibited decatenation only at the highest concentration tested, or partially inhibited the decatenation of higher-order catenates
Inhibition of Topo IIβ-mediated kDNA decatenation ([11]; 100 µM): completely inhibited decatenation
Stabilisation of Topo IIα/DNA cleavage complex (linear pBR322 plasmid) [12]: do not stabilise the covalent cleavage complex
Colony-forming ability A549 [13]: reduced the colony number
Colony-forming ability HCT-116 [14]: reduced the colony number
Increase in fraction of apoptotic cells compared to control A549 [15]: eightfold increase
Increase in fraction of apoptotic cells compared to control HCT-116 ([16]; Annexin V/7-AAD): eightfold increase
Necrosis activation HCT-116 [16]: slightly activated necrosis
Caspase-3/7 activation, increase compared to control A549 [17]: 3.4 fold
TUNEL-positive cells HCT-116 [18]: most massive effect

c1coc(-c2ccc3[nH]c4ccc(-c5ccco5)cc4c3c2)c1 [Compound 36a, 3,6-Di(2-furyl)-9H-carbazole]
IC50 [1]: 0.93 ± 0.15 µM
IC50 [2]: 0.48 ± 0.06 µM
IC50 [3]: 1.39 ± 0.29 µM
IC50 [4]: 0.99 ± 0.18 µM
IC50 [5]: 2.19 ± 0.3 µM
IC50 [6]: 1.65 ± 0.13 µM
Isoform selectivity of relaxation inhibition (Topo IIα vs Topo IIβ) ([8]; from relaxation gels with both isoforms): selectively inhibits the relaxation activity of Topo IIα
Inhibition of Topo IIα-mediated pBR322 relaxation ([8]; 20–100 µM): fully inhibited DNA relaxation
Inhibition of Topo IIβ-mediated pBR322 relaxation ([9]; 20–100 µM): did not impact Topo IIβ activity
Inhibition of Topo IIα-mediated kDNA decatenation ([10]; 4–100 µM): effective and concentration-dependent inhibition
Inhibition of Topo IIβ-mediated kDNA decatenation ([11]; highest concentration tested): partially inhibiting decatenation only at the highest concentration tested
Effect on ETP-induced DNA cleavage (linear plasmid) ([12]; co-treatment with ETP, Topo IIα): reduced the level of linear plasmid
Stabilisation of Topo IIα/DNA cleavage complex (linear pBR322 plasmid) [12]: do not stabilise the covalent cleavage complex
Colony-forming ability A549 [13]: reduced the colony number
Colony-forming ability HCT-116 [14]: reduced the colony number
Cell cycle effect HCT-116 (G0/G1 phase) [19]: time-dependent increase in the number of cells in the G0/G1 phase
Caspase-3/7 activation, increase compared to control A549 [17]: 5.7 fold

c1csc(-c2ccc3[nH]c4ccc(-c5cccs5)cc4c3c2)c1 [Compound 36b, 3,6-Di(2-thienyl)-9H-carbazole]
IC50 [1]: 0.6 ± 0.1 µM
IC50 [2]: 0.27 ± 0.11 µM
IC50 [3]: 0.83 ± 0.21 µM
IC50 [4]: 0.71 ± 0.06 µM
IC50 [5]: 1.4 ± 0.24 µM
IC50 [6]: 0.32 ± 0.11 µM
Inhibition of Topo IIα-mediated pBR322 relaxation ([8]; highest tested concentrations): moderately affected
Inhibition of Topo IIβ-mediated pBR322 relaxation ([9]; highest tested concentrations): moderately affected
Inhibition of Topo IIα-mediated kDNA decatenation [10, 27]: either completely inhibited decatenation only at the highest concentration tested, or partially inhibited the decatenation of higher-order catenates
Stabilisation of Topo IIα/DNA cleavage complex (linear pBR322 plasmid) [12]: do not stabilise the covalent cleavage complex
Colony-forming ability A549 [13]: lower inhibitory activity
Decrease in BrdU-positive cells A549 [20]: approximately 4 fold
Decrease in BrdU-positive cells HCT-116 [21]: ~3.5 fold
Cells in G0/G1 phase MCF-7 [22]: 59.85 ± 2.15%
Necrosis activation HCT-116 [16]: slightly activated necrosis
Caspase-3/7 activation, increase compared to control A549 [17]: 2.5 fold

COc1cc([C@@H]2c3cc4c(cc3[C@@H](O[C@@H]3O[C@@H]5CO[C@@H](C)O[C@H]5[C@H](O)[C@H]3O)[C@H]3COC(=O)[C@H]23)OCO4)cc(OC)c1O [Etoposide, etoposide, reference compound]
IC50 [1]: 0.54 ± 0.21 µM
IC50 [2]: 0.39 ± 0.01 µM
IC50 [3]: 0.83 ± 0.15 µM
IC50 [4]: 0.61 ± 0.04 µM
IC50 [5]: 11.9 ± 1.31 µM

N#CC(C#N)=NNc1ccc(OC(F)(F)F)cc1 [FCCP, carbonyl cyanide 4-(trifluoromethoxy)phenylhydrazone]
Increase in JC-1 monomers vs control A549 [23]: 11 fold
Increase in JC-1 monomers vs control HCT-116 [24]: 6.3 fold

C[C@@H](CN1CC(=O)NC(=O)C1)N1CC(=O)NC(=O)C1 [ICRF-187, reference compound]
Inhibition of Topo IIα-mediated pBR322 relaxation ([8]; reference at 100 µM): completely inhibited relaxation activity
Inhibition of Topo IIβ-mediated pBR322 relaxation ([9]; reference at 100 µM): relatively lower inhibitory effects
Inhibition of Topo IIβ-mediated kDNA decatenation ([11]; 100 µM): more significant effect than ETP

O=C1NC(=S)NC(=O)C1C(=O)Nc1ccccc1 [merbarone]
IC50 [25]: 40 ± 2.7 µM
IC50 [26]: 83.9 ± 3 µM
